TRPC4 act = opens the mouse TRPC4 cation channel; HEK293 TRPC4beta/mu-opioid, Fluo4 calcium fluorescence; stronger effect = higher value; B-score at 10 µM; 0.49% of 310,000 active; AID 2237;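 active means B-score above 5 SD of library B-scores, and initial fluorescence ratio not above library mean plus 5 SD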;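 further: positive B-score marks a calcium rise read as TRPC4 activation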
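Assay system: HEK293 stable line with TRPC4beta plus mu-opioid receptor; schedule: 45 min room-temperature Fluo4 loading, 110 s read; technique: kinetic Fluo4 calcium fluorescence; evaluation: integrated baseline-normalised fluorescence ratio, converted to per-well B score; controls: buffer (low) and maximal DAMGO (high)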
TRPC4 block = inhibitors of mouse TRPC4 channel | HEK293 TRPC4beta/mu-opioid, DAMGO-evoked Fluo4 calcium flux; stronger effect = lower value | B-score at 10 µM | 0.39% of 300,000 active | AID 2247;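 active means B-score over 3 SD under the library average, no early fluorescence shift, positive overall ratio signal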
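Test system – stable TRPC4beta/mu-opioid receptor HEK293 cells · Probe or stimulus – DAMGO, a submaximal dose followed by a maximal one · Dosing – one concentration per compound · Signal – Fluo4 calcium fluorescence by kinetic imaging, 5 s 1 Hz baseline · Evaluation – per-well B score of integrated baseline-normalized Fluo4 ratio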
TRPC4 potent = allosteric potentiators of mouse TRPC4 channel; AID 2227; 0.42% of 310,000 active; B-score at 10 µM; Q9QUQ5; HEK293 TRPC4beta/mu-opioid, DAMGO EC20, Fluo-4 Ca2+ flux; stronger effect = higher value;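 active means B-score of calcium response area above 5 SD of library B-scores, with initial fluorescence ratio within 5 SD of library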;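 further: B-score of integrated fluorescence ratio over time as area under calcium response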
TRPC6 inhibitor = mouse TRPC6 channel inhibition | AID 2553 | HEK293-TRPC6, membrane potential dye, ACh-evoked depolarization; stronger effect = lower value | 1.1% of 310,000 active | B-score at 10 µM;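 active means B-score under library mean minus 3 SD, initial fluorescence not abnormally high, positive integrated signal ratio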;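 further: B-score derived from integrated fluorescence ratio over the kinetic read; more negative B-score means stronger inhibition of depolarization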
Target sequence (Q61143 whole entry, looked up): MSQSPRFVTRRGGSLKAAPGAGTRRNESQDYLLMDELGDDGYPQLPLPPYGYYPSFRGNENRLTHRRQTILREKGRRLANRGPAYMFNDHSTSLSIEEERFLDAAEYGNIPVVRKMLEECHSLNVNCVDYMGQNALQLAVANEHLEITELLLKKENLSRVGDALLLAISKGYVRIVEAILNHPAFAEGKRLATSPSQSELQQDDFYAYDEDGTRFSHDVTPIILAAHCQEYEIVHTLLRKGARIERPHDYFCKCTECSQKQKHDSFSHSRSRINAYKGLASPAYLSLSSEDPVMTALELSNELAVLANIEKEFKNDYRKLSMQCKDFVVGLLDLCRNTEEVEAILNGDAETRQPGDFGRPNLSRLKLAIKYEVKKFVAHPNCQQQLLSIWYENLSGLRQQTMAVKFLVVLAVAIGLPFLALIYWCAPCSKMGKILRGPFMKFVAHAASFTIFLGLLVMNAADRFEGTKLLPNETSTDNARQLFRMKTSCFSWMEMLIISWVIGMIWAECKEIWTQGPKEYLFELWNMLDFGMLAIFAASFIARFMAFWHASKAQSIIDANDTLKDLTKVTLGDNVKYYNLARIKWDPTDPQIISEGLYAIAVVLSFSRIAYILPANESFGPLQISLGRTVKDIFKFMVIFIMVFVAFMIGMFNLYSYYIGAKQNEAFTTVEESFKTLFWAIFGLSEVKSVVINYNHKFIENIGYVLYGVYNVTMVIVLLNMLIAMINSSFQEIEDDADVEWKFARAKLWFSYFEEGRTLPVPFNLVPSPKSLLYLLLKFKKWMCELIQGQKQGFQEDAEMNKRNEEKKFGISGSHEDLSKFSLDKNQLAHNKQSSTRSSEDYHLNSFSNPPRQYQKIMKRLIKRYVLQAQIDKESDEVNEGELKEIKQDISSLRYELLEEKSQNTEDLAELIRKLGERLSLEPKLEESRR
TRPC6 act = activates the mouse TRPC6 cation channel; 0.13% of 310,000 active; Q61143; AID 2550; B-score at 10 µM; HEK293-TRPC6 membrane potential dye fluorescence; stronger effect = higher value;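 active means B-score of the integrated fluorescence ratio above library mean plus 3 SD, and starting fluorescence ratio within library mean plus 5 SD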;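 further: higher score means more depolarization so channel activation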
TRPC4 sel inh 2 = second check of whether TRPC6 inhibitors also affect mouse TRPC4 | 42% of 920 active | inhibition, % at 10 µM | HEK293 TRPC4/MOR, membrane potential dye fluorescence; channel activated by saturating DAMGO dose | shares compounds with TRPC6 inhibitor;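 active means compounds whose fluorescence signal differed from control wells by over 3 SD, either direction, in both duplicate plates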
TRPC4 spec = tests whether TRPC6 inhibitors also affect mouse TRPC4 | activity change, negative = inhibition, % at 10 µM | 61% of 920 active | HEK293 TRPC4/mu-opioid, membrane potential fluorescence | AID 2777 | shares compounds with TRPC6 inhibitor;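 active means rise or fall in signal beyond 3 SD of buffer-only wells in both replicate plates, either sign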;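 further: integrated kinetic ratio of fluorescence range over baseline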
HEK293 MPD ctr 2-1 = parental HEK293 nonspecific activity of TRPC6 inhibitors, second screen; parental HEK293 membrane potential dye fluorescence; maximal acetylcholine challenge after compound addition; AID 2779; 31% of 920 active; shares compounds with TRPC6 inhibitor; signal change vs control, % at 10 µM;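 active means membrane potential signal moving either way by over 3 SD of the maximum-effect control, in both duplicate plates, meaning non-specific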
HEK293 MPD ctr-1 = checks TRPC6 inhibitor effects in parental HEK293 cells; shares compounds with TRPC6 inhibitor; membrane potential signal change, % at 10 µM; parental HEK293 membrane potential dye fluorescence; 60% of 920 active;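 active means membrane potential signal shifting up or down by more than 3 SD of buffer-only wells, on both duplicate plates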
HEK293 MPD ctr-2 = checks TRPC6 modulator effects in parental HEK293 cells; shares compounds with TRPC6 inhibitor; membrane potential dye fluorescence; membrane potential signal change, % at 10 µM; 51% of 2,400 active; AID 488924;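 active means membrane potential signal moves up or down beyond 5 SD from buffer-only wells, on both duplicate plates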
HEK293 MPD ctr 2-2 = second counter-screen for TRPC6 modulators: effect in parental HEK293 cells; shares compounds with TRPC6 inhibitor; membrane potential dye fluorescence; after compound, maximal acetylcholine stimulation; inhibition, % at 10 µM; 14% of 2,400 active; AID 488926;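 active means membrane potential signal drops by more than 5 SD from the mean control signal, in both duplicate plates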;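 further: plate controls were acetylcholine ECmax control wells for no effect and buffer only wells for full effect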
TRPC4 ctr mod = mouse TRPC4 off-target activity of TRPC6 modulators; percent change from control (negative = decrease, positive = increase), % at 10 µM; AID 488927; 69% of 2,400 active; shares compounds with TRPC6 inhibitor; HEK293 TRPC4/mu-opioid, membrane potential fluorescence;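 active means membrane potential signal moved up or down beyond 5 SD of buffer control wells, in both duplicate plates, actives on both sides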;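 further: plate controls were assay buffer wells for no effect and DAMGO maximal-effect wells for full effect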
TRPC4 ctr inh 2 = second selectivity test of TRPC6 modulators against mouse TRPC4; shares compounds with TRPC6 inhibitor; HEK293 TRPC4/mu-opioid, membrane potential dye fluorescence; stimulated with maximal-effect DAMGO; inhibition, % at 10 µM; 55% of 2,400 active; AID 488928;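 active means drop in membrane potential signal beyond 5 SD of the control wells in both duplicate plates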;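 further: TRPC4 counter screen for TRPC6 hits run under conditions tuned for TRPC6 not TRPC4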
TRPC6 block conf = mouse TRPC6 inhibitor confirmation | shares compounds with TRPC6 inhibitor | HEK293-TRPC6, membrane potential dye, ACh-evoked depolarization | inhibition, % at 10 µM | 43% of 3,300 active;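 active means fluorescence ratio falls more than 5 SD below the full-stimulation control mean, in both duplicate runs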;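 further: integrated fluorescence ratio of peak minus minimum over baseline after agonist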
TRPC6 act conf = mouse TRPC6 activator confirmation | shares compounds with TRPC6 inhibitor | HEK293-TRPC6 membrane potential dye fluorescence, FDSS | activation, % at 10 µM | 11% of 2,800 active | AID 488961;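 active means ratio signal rise beyond 5 SD above unstimulated control wells' mean, seen in both duplicate runs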;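 further: plate controls were buffer EC0 wells for no effect and acetylcholine ECmax response for full effect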
* = called active by the depositor; i = inactive; nt = no result given; + = active, no number; ! = a repeat was not active. Shown are actives, neighbours in structure and some others; about 2.3% of the full set was active somewhere.

SMILES	TRPC4 act	TRPC4 block	TRPC4 potent	TRPC6 inhibitor	TRPC6 act	HEK293 MPD ctr-2	HEK293 MPD ctr 2-2	TRPC4 ctr mod	TRPC4 ctr inh 2	TRPC6 block conf	TRPC6 act conf	others
CC(=O)c1cccc(S(=O)(=O)N2CCC(C(=O)O)(c3ccccc3)CC2)c1	i	i	i	i	i	nt	nt	nt	nt	nt	nt
CC(C)Cc1nc(N2CCN(C(=O)c3ccco3)CC2)c(C#N)c2c1CCCC2	i	i	i	i	i	nt	nt	nt	nt	nt	nt
Cc1cccc(NC(=O)COc2ccc(/C=C\c3[nH]c(=O)[nH]c(=O)c3[N+](=O)[O-])cc2)c1	i	i	i	i	14*	i	i	i	i	i	i
COc1cc(/C=C/C(=O)OCC(=O)Nc2c(C)n(C)n(-c3ccccc3)c2=O)ccc1O	i	i	i	i	i	nt	nt	nt	nt	nt	nt
CC(C)(C)NC(=O)C(c1ccc(F)cc1)N(Cc1ccco1)C(=O)CCC(=O)Nc1ccccn1 (stereo not drawn)	i	i	i	-6*	i	354%*	i	78%*	i	i	nt
Cc1ccc(C)c(C(=O)c2c(C)nc3sccn23)c1	i	i	i	-6.1*	i	i	i	10%*	i	i	i
CCCCC(CC)Cn1c(N)c(C#N)c2nc3ccccc3nc21 (stereo not drawn)	i	i	i	-6*	i	i	i	i	i	i	i
COc1cc(NC(=O)CCS(=O)(=O)c2ccc3c(c2)oc(=O)n3C)cc(OC)c1OC	i	i	i	i	i	nt	nt	nt	nt	nt	nt
Cc1ccc(S(=O)(=O)N2CCN(C(=O)c3cccs3)CC2)cc1C	i	i	i	i	18*	i	i	16%*	i	nt	148%*
CS(=O)(=O)Nc1ccc2c(c1)C(=O)OC2	i	i	i	i	i	nt	nt	nt	nt	nt	nt
CC(=O)Nc1ccc(S(=O)(=O)N2CCN(c3cc(C(F)(F)F)ccn3)CC2)cc1	i	i	i	i	i	nt	nt	nt	nt	nt	nt
Cc1nc2cc(-c3ccc(Cl)cc3)nn2c(NCCN(C)C)c1C	i	i	i	-6*	i	-89%*	i	-21%*	46%*	i	i
Cc1cc(C)nc(/N=C(\N)N(Cc2ccccc2)Cc2ccccc2)n1	i	-7*	i	-7.5*	i	nt	nt	nt	nt	i	i	TRPC4 sel inh 2=40%*;TRPC4 spec=37%*;HEK293 MPD ctr 2-1=i;HEK293 MPD ctr-1=3.8%*
Cc1ccn2c(NC3CCCCC3)c(C)nc2c1	i	i	i	i	i	nt	nt	nt	nt	nt	nt
CCOc1cc2c(cc1OCC)C(c1ccc(C(=O)O)cc1)NCC2 (stereo not drawn)	i	i	i	i	i	nt	nt	nt	nt	nt	nt
Cc1cc(=O)oc(C)c1C(=O)NC1CCCCCCC1	i	i	i	i	i	nt	nt	nt	nt	nt	nt
O=C1/C(=C/c2cccs2)CCC/C1=C\c1cccs1	i	i	i	i	i	nt	nt	nt	nt	nt	nt
CN(C)C(CNC(=O)c1cccc(NS(=O)(=O)c2ccc(Br)cc2)c1)c1ccco1 (stereo not drawn)	i	i	i	-5.7*	i	i	i	9.5%*	i	i	i
CCn1nc(C)cc1-c1nnc(Sc2ncc([N+](=O)[O-])s2)n1C	i	i	i	i	i	nt	nt	nt	nt	nt	nt
O=C(NNC1=C(C(=O)C(F)(F)F)CCC1)c1ccccc1O	i	i	i	-5.2*	i	i	i	i	i	38%*	i
NNC(=O)c1csc(-c2ccc(C(F)(F)F)cc2Cl)n1	i	i	i	i	i	nt	nt	nt	nt	nt	nt
CCC(COC(=O)Nc1cccc(C)c1)NC(=O)OCC(C)C (stereo not drawn)	i	i	i	-5.1*	i	i	i	i	i	i	i
CCOC(=O)N1CCN(C(=O)CSc2ccc3nnc(-c4cccnc4)n3n2)CC1	i	i	i	i	i	nt	nt	nt	nt	nt	nt
O=C(Nc1ccccc1-c1ccccc1)NC1CC2CCCC(C1)N2CCc1ccccc1 (stereo not drawn)	i	i	i	-7*	i	nt	nt	nt	nt	65%*	i	TRPC4 sel inh 2=46%*;TRPC4 spec=i;HEK293 MPD ctr 2-1=i;HEK293 MPD ctr-1=-0.2%*
Cc1c(S(=O)(=O)N(C)C2CCCCC2)c(=O)n(C)c(=O)n1C	i	i	i	i	i	nt	nt	nt	nt	nt	nt
COC(=O)C1=NN(C(=O)c2ccc(C)cc2)C(O)(c2ccc(Cl)cc2)C1 (stereo not drawn)	102*	i	i	-6.6*	34*	421%*	i	82%*	i	77%*	298%*
CC(C)n1c(O)c(N=NC(=O)C2COc3ccccc3O2)c2ccccc21 (stereo not drawn)	i	i	i	i	i	nt	nt	nt	nt	nt	nt
CN(C)CCCN1c2ccccc2Sc2ccc(Cl)cc21	i	i	i	-5.6*!	i	i	i	7.5%*	78%*	60%*	i

Source: PubChem BioAssay
